Measurements as given in ChEMBL document CHEMBL1134554, “Design, synthesis, and structure-activity relationships of macrocyclic hydroxamic acids that inhibit tumor necrosis factor alpha release in vitro and in vivo” (J Med Chem, 2001).
Values belong to the compound of their own block, whether it stands above or below them.

Key:
[1] = target: Matrix metalloproteinase-9 (Homo sapiens, UniProt P14780); test: In vitro inhibition of human MMP-9.
[2] = target: Disintegrin and metalloproteinase domain-containing protein 17 (Homo sapiens, UniProt P78536)
Disintegrin and metalloproteinase domain-containing protein 17 (Homo sapiens, UniProt P78536), sequence (P78536 whole entry, the tested form may be a part): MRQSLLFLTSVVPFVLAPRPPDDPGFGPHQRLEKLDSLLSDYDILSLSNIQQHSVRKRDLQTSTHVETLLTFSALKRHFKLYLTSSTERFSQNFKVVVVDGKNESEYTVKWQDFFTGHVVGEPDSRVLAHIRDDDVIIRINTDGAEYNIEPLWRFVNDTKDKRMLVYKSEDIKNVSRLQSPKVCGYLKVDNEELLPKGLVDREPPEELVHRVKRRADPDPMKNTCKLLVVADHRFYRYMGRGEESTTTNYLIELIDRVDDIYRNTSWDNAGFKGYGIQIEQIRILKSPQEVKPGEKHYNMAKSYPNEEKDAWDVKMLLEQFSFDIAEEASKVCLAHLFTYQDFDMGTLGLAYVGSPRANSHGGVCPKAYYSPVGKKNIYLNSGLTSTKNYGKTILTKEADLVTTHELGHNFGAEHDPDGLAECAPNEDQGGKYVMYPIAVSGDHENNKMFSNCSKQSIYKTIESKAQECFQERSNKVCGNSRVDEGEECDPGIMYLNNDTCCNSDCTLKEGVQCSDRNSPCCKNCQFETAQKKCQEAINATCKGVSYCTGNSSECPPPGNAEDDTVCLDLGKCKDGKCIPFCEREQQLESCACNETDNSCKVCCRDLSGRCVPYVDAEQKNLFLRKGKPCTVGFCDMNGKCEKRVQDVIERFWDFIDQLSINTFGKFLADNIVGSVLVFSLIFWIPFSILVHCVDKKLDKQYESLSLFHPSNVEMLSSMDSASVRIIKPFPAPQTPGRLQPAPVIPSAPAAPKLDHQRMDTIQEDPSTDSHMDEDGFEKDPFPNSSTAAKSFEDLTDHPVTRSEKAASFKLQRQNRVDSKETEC

Interstitial collagenase = target: T1, Interstitial collagenase (Homo sapiens, UniProt P03956); test: In vitro inhibition of human MMP-1.
T1 sequence (P03956 whole entry): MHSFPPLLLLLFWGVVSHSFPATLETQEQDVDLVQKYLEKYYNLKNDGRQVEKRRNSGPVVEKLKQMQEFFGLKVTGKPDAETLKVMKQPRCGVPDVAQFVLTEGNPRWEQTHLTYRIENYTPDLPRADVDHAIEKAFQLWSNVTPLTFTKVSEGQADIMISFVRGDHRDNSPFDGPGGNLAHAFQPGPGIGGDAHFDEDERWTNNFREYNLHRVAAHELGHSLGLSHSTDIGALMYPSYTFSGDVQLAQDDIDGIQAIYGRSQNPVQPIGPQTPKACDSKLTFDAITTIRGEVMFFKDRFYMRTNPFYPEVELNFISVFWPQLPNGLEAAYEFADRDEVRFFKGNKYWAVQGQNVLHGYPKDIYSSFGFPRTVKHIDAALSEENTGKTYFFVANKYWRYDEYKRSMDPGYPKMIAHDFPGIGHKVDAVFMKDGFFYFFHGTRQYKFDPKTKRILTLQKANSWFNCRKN

Mus musculus [3] = test: Compound at an oral dose of 30 mg/Kg was tested for the inhibition of LPS-stimulated TNF-alpha release in mouse; assay type: functional
How it was run: (§1)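 Mice dosed orally at time zero, then immediately given ip D-galactosamine 20 mg plus LPS 10 μg. One hour later, animals anesthetized and bled by cardiac puncture. Plasma TNF-α quantified by mouse-specific ELISA.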

Stromelysin-1 = Stromelysin-1 (Homo sapiens, UniProt P08254); test: Inhibition of human MMP-3.
Stromelysin-1, sequence (P08254 whole entry): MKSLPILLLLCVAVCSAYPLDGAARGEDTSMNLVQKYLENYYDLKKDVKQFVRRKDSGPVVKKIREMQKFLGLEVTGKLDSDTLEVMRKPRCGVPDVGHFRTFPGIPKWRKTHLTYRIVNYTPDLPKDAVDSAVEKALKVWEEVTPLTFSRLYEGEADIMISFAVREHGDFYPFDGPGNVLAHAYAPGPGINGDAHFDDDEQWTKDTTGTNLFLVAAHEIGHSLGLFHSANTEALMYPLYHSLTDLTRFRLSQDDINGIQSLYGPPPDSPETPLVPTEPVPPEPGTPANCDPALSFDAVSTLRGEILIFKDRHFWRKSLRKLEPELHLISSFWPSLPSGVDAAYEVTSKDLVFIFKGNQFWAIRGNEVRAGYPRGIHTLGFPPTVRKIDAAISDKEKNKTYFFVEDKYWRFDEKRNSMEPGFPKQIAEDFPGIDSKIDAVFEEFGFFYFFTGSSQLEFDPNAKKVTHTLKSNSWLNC

Mus musculus [4] = test: Compound at an oral dose of 100 mg/Kg was tested for the inhibition of LPS-stimulated TNF-alpha release in mouse; assay type: functional; how it was run: as §1
Neutrophil collagenase = Neutrophil collagenase (Homo sapiens, UniProt P22894); test: Inhibition of matrix metalloprotease-8
Neutrophil collagenase, sequence (P22894 whole entry): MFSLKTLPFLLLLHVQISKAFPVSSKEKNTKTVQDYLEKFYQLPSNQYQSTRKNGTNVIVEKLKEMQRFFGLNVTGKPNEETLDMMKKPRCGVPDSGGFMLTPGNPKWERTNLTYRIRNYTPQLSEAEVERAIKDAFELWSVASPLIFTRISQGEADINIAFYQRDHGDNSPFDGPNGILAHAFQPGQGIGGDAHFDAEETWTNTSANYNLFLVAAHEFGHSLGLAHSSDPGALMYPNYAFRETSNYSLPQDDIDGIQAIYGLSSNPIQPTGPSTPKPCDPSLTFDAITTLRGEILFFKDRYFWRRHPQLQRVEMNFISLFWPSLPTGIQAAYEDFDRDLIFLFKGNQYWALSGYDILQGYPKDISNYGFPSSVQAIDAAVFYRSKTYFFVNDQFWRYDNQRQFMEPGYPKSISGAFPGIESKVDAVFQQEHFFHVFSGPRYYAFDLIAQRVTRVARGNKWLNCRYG

[5] = Pharmacokinetic data in Beagle dogs at 0.74 mg/kg i.v. dose and 0.863 mg/kg p.o. dose; assay type: ADME, organism-based, Canis lupus familiaris; details: dog, in vivo, po
How it was run: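 Male beagle dogs: iv 0.74 mg/kg in 10% ethanol (n=2), oral 0.863 mg/kg in 0.5% methocell suspension (n=2). Blood sampled to 24 h post-dose. Plasma analysed by LC/MS/MS after solid-phase extraction (detection limit 10 nM). Mean parameters given.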

[6] = target: Matrix metalloproteinase-16 (Homo sapiens, UniProt P51512); test: Inhibition of matrix metalloprotease-16
Matrix metalloproteinase-16, sequence (P51512 whole entry): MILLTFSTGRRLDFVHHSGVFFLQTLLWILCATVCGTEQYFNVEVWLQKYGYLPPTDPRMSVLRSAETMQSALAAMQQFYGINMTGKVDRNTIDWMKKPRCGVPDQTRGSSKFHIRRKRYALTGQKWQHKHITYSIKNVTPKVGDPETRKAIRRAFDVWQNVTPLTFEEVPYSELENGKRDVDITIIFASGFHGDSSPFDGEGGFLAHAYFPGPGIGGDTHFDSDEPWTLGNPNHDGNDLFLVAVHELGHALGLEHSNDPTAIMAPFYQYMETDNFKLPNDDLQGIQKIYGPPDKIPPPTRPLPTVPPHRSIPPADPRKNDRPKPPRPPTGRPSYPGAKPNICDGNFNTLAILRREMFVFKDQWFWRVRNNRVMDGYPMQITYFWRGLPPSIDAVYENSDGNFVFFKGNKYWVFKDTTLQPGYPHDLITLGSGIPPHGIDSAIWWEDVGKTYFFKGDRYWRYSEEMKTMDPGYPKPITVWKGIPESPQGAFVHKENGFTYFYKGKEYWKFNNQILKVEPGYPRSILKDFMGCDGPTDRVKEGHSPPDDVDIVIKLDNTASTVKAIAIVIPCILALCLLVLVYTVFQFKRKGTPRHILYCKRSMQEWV

[7] = target: 72 kDa type IV collagenase (Homo sapiens, UniProt P08253)
72 kDa type IV collagenase, sequence (P08253 whole entry): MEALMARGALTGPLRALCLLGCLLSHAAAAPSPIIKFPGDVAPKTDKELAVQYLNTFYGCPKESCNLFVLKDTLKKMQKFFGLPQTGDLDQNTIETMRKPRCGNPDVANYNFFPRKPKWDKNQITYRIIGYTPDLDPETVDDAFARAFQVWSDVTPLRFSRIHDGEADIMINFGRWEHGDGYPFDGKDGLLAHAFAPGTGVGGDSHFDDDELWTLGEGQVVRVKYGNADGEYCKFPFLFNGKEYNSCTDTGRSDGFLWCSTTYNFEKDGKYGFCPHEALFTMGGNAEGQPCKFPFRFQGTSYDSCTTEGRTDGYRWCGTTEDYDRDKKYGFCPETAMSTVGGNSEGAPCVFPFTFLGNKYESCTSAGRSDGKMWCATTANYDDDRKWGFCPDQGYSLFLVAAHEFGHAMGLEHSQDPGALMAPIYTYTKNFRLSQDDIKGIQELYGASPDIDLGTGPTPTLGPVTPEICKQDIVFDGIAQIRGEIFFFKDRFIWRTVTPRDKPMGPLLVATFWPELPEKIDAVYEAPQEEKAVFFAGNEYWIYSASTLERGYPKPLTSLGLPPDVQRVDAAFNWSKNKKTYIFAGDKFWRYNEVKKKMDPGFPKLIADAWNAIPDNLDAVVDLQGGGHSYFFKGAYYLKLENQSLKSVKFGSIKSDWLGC

[8] = Maximal plasma concentration in Beagle dogs after 0.74 mg/kg intravenous dose.; assay type: ADME, organism-based, Canis lupus familiaris; set-up: dose 0.74 mg/kg, route intravenous; details: dog, in vivo
How it was run: (§2)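 Male beagle dogs (~10 kg), two per compound, dosed iv in 10% ethanol solution. Blood sampled before dosing and at 1, 2, 4, 6, 8, 12 and 24 h after. Plasma levels measured by LC/MS/MS after solid-phase extraction (detection limit 10 nM). Parameters reported as mean.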

[9] = Pharmacokinetic data in Beagle dogs at 0.863 mg/kg oral dose.; assay type: ADME, organism-based, Canis lupus familiaris; set-up: dose 0.863 mg/kg, route oral; details: dog, in vivo
How it was run: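 Two male beagle dogs (~10 kg) given 0.863 mg/kg orally as a 0.5% methocell suspension. Blood sampled before dosing and at 1, 2, 4, 6, 8, 12 and 24 h after. Plasma levels measured by LC/MS/MS after solid-phase extraction (detection limit 10 nM). Parameters reported as mean.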

Matrilysin = target: T2, Matrilysin (Homo sapiens, UniProt P09237); test: Inhibition of matrix metalloprotease-7
T2 sequence (P09237 whole entry): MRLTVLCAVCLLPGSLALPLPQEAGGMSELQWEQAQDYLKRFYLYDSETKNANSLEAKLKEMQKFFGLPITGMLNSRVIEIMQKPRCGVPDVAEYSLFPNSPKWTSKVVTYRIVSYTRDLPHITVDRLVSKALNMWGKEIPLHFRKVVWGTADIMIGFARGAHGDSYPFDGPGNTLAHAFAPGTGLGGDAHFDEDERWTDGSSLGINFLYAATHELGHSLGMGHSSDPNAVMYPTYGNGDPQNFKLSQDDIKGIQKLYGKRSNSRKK

Collagenase 3 = Collagenase 3 (Homo sapiens, UniProt P45452)
[10] = target: Matrix metalloproteinase-15 (Homo sapiens, UniProt P51511); test: Inhibition of matrix metalloprotease-15
Matrix metalloproteinase-15, sequence (P51511 whole entry, the tested form may be a part): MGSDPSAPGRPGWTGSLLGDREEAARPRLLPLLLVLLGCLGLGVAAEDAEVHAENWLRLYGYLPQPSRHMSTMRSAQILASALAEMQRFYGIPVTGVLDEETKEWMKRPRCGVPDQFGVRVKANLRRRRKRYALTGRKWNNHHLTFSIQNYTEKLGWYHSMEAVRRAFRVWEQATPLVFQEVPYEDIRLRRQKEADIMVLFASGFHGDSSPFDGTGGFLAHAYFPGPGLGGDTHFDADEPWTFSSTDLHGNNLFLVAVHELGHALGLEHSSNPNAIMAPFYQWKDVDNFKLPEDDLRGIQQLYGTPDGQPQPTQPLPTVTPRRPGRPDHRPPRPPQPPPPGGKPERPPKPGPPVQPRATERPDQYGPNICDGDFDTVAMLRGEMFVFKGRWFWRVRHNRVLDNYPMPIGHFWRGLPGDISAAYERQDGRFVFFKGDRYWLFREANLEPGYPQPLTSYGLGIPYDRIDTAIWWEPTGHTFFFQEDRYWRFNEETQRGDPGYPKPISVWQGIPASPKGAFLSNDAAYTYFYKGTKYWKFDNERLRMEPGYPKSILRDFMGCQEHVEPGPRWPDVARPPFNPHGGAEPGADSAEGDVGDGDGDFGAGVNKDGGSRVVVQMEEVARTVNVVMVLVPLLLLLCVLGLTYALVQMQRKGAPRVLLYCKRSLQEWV

[11] = target: Disintegrin and metalloproteinase domain-containing protein 17 (Sus scrofa, UniProt O77636)
[12] = Pharmacokinetic data in Beagle dogs at 0.74 mg/kg intravenous dose.; assay type: ADME, organism-based, Canis lupus familiaris; set-up: dose 0.74 mg/kg, route intravenous; details: dog, in vivo; how it was run: as §2
[13] = target: Matrix metalloproteinase-14 (Homo sapiens, UniProt P50281); test: Inhibition of matrix metalloprotease-14
[14] = Pharmacokinetic data in Beagle dogs at 2.0 mg/kg oral dose; assay type: ADME, organism-based, Canis lupus familiaris; set-up: dose 2 mg/kg, route oral; details: dog, in vivo
[15] = Pharmacokinetic data in Beagle dogs at 2.0 mg/kg oral dose.; assay type: ADME, organism-based, Canis lupus familiaris; set-up: dose 2 mg/kg, route oral; details: dog, in vivo
[16] = Pharmacokinetic data in Beagle dogs at 0.5 mg/kg i.v. dose and 2.0 mg/kg p.o. dose; assay type: ADME, organism-based, Canis lupus familiaris; details: dog, in vivo, po
[17] = Maximal plasma concentration in Beagle dogs after 0.5 mg/kg intravenous dose.; assay type: ADME, organism-based, Canis lupus familiaris; set-up: dose 0.5 mg/kg, route intravenous; details: dog; how it was run: as §2
[18] = Pharmacokinetic data in Beagle dogs at 0.5 mg/kg intravenous dose.; assay type: ADME, organism-based, Canis lupus familiaris; set-up: dose 0.5 mg/kg, route intravenous; details: dog, in vivo; how it was run: as §2

Matrix metalloproteinase-9, sequence (P14780 whole entry, the tested form may be a part): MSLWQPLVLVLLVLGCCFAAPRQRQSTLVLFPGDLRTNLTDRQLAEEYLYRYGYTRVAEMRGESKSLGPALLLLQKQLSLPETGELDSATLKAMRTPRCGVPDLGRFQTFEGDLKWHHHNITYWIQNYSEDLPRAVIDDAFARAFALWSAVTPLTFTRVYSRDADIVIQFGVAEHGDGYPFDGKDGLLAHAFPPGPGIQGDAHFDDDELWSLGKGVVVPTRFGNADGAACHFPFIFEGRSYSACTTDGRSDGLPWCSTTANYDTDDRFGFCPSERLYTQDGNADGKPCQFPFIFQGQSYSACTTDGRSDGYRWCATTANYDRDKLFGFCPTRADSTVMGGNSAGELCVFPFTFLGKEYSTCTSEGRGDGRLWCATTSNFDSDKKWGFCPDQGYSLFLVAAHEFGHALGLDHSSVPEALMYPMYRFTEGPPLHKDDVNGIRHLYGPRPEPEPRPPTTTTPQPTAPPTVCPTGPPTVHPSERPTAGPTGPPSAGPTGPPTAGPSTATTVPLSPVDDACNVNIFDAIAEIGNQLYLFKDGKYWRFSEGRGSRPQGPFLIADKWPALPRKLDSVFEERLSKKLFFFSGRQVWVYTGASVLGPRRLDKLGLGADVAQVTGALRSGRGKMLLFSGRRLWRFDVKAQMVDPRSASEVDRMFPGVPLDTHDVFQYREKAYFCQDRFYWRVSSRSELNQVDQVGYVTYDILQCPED

SMILES: CC(C)C[C@H]1C(=O)N[C@H](C(=O)NCC(=O)NC2CCC2)Cc2ccc(cc2)OCCC[C@@H]1C(=O)NO
inhibition in vivo at 30 mg/kg (Mus musculus [3]): 31% | IC50 [2]: 200 nM

SMILES: CNC(=O)[C@@H]1CCCc2ccc(cc2)OCCC[C@H](C(=O)NO)[C@@H](CC(C)C)C(=O)N1
Ki (Stromelysin-1): 16.2 nM | Ki [1]: 3.3 nM | IC50 [2]: 2400 nM | Ki (Interstitial collagenase): 1.8 nM

SMILES: CNC(=O)[C@@H]1CSc2ccccc2NC(=O)CO[C@H](C(=O)NO)[C@@H](CC(C)C)C(=O)N1
Ki (Stromelysin-1): 22.3 nM | IC50 [2]: 8000 nM | Ki (Interstitial collagenase): < 1 nM

SMILES: CNC(=O)[C@@H](Cc1ccc(OC)cc1)NC(=O)[C@H](CC(C)C)[C@H](C)C(=O)NO
Ki [1]: < 1 nM | IC50 [2]: 1800 nM | Ki (Interstitial collagenase): < 1 nM

SMILES: CNC(=O)[C@@H]1CCCCN(C)C(=O)OCCC[C@H](C(=O)NO)[C@@H](CC(C)C)C(=O)N1
Ki [1]: < 1 nM | IC50 [2]: 2300 nM | Ki (Interstitial collagenase): < 1 nM

SMILES: CCCCCC[C@H]1C(=O)N[C@H](C(=O)NC)Cc2ccc(cc2)OCCC[C@@H]1C(=O)NO
inhibition in vivo at 100 mg/kg (Mus musculus [4]): 26% | IC50 [2]: 2500 nM

SMILES: CNC(=O)CNC(=O)[C@@H]1Cc2ccc(cc2)OCCC[C@H](C(=O)NO)[C@@H](CC(C)C)C(=O)N1
Ki (Stromelysin-1): 14 nM | Ki (Neutrophil collagenase): 0.5 nM | bioavailability [5]: 11% | Ki [6]: 35 nM | Ki [1]: 0.9 nM | Ki [7]: 1.1 nM | Cmax [8]: 121 ng/mL | AUC [9]: 342 ng·h/mL | half-life [9]: 77.4 min | Ki (Matrilysin): 0.8 nM | Ki (Collagenase 3): 0.45 nM | Ki [10]: 20 nM | Ki [11]: 12 nM | AUC [12]: 2613 ng·h/mL | T1/2 [12]: 48.6 min | T max [12]: 52.8 min | clearance [12]: 7 mL/min/kg | Vd ([12]; read-out: Vss): 0.7 L/kg | IC50 [2]: 220 nM | Ki [13]: 94 nM | Ki (Interstitial collagenase): 3 nM

SMILES: CNC(=O)[C@@H]1Cc2cn(c3ccccc23)CCCCO[C@H](C(=O)NO)[C@@H](CC(C)C)C(=O)N1
Ki (Stromelysin-1): 2.88 nM | IC50 [2]: 3700 nM | Ki (Interstitial collagenase): < 1 nM

SMILES: CC(C)C[C@H]1C(=O)N[C@H](C(=O)NCc2cccnc2)CCCCNC(=O)OCCC[C@@H]1C(=O)NO
IC50 [2]: 500 nM

SMILES: CNC(=O)[C@@H](Cc1ccc(OC)cc1)NC(=O)[C@@H]1Cc2ccc(cc2)OCCC[C@H](C(=O)NO)[C@@H](CC(C)C)C(=O)N1
IC50 [2]: 850 nM

SMILES: CC(C)C[C@H]1C(=O)N[C@H](C(=O)NCC(=O)N2CCOCC2)CCCCNC(=O)OCCC[C@@H]1C(=O)NO
half-life [14]: 132 min | Ki (Stromelysin-1): 7.8 nM | Ki [6]: 107 nM | AUC [15]: 1910 ng·h/mL | bioavailability [16]: 23% | Ki [1]: 1.2 nM | Cmax [17]: 667 ng/mL | AUC [18]: 2080 ng·h/mL | Tmax [18]: 1.25 h | clearance [18]: 4.83 mL/min/kg | half-life [18]: 60 min | Vd ([18]; read-out: Vss): 0.33 L/kg | Ki (Matrilysin): 1.5 nM | Ki [10]: 71 nM | Ki [13]: 140 nM | Ki (Interstitial collagenase): 13 nM

SMILES: CC(C)C[C@H]1C(=O)N[C@H](C(=O)NCC(=O)N2CCCC2)CCCCN(C)C(=O)OCCC[C@@H]1C(=O)NO
IC50 [2]: 400 nM

SMILES: CNC(=O)[C@@H]1CCCCN(C)C(=O)CO[C@H](C(=O)NO)[C@@H](CC(C)C)C(=O)N1
Ki (Stromelysin-1): 3 nM | Ki [1]: 3.9 nM | IC50 [2]: 3800 nM | Ki (Interstitial collagenase): < 1 nM

Further lines, with some results ahead:

Ki [1]: 1.1 nM | IC50 [2]: 1000 nM | Ki (Interstitial collagenase): < 1 nM
SMILES: CNC(=O)[C@@H]1CCCCNC(=O)OCCC[C@H](C(=O)NO)[C@@H](CC(C)C)C(=O)N1

IC50 [2]: 480 nM
SMILES: CCCCCC[C@H]1C(=O)N[C@H](C(=O)NCCc2ccc(S(N)(=O)=O)cc2)Cc2ccc(cc2)OCCC[C@@H]1C(=O)NO
inhibition in vivo at 30 mg/kg (Mus musculus [3]): 26%

IC50 [2]: 760 nM
SMILES: CCCCCC[C@H]1C(=O)N[C@H](C(=O)N[C@H](CCCCN)C(N)=O)Cc2ccc(cc2)OCCC[C@@H]1C(=O)NO
inhibition in vivo at 30 mg/kg (Mus musculus [3]): 36%

IC50 [2]: 200 nM
SMILES: CC(C)C[C@H]1C(=O)N[C@H](C(=O)NCC(=O)N2CCC(O)CC2)Cc2ccc(cc2)OCCC[C@@H]1C(=O)NO

Ki (Stromelysin-1): 48 nM | Ki [1]: 2.1 nM | IC50 [2]: 1000 nM | Ki (Interstitial collagenase): 5.3 nM
SMILES: CNC(=O)[C@@H]1CCc2ccc(cc2)OCCC[C@H](C(=O)NO)[C@@H](CC(C)C)C(=O)N1

IC50 [2]: 200 nM
SMILES: CC(C)C[C@H]1C(=O)N[C@H](C(=O)NCC(=O)NC(C)(C)C)Cc2ccc(cc2)OCCC[C@@H]1C(=O)NO
inhibition in vivo at 30 mg/kg (Mus musculus [3]): 21%

IC50 [2]: 300 nM
SMILES: CCCCCC[C@H]1C(=O)N[C@H](C(=O)N[C@H](COC(C)(C)C)C(=O)NC)Cc2ccc(cc2)OCCC[C@@H]1C(=O)NO
inhibition in vivo at 30 mg/kg (Mus musculus [3]): 18%

IC50 [2]: 130 nM
SMILES: CCOC(=O)N1CCC(NC(=O)[C@@H]2CCCCNC(=O)OCCC[C@H](C(=O)NO)[C@@H](CC(C)C)C(=O)N2)CC1

IC50 [2]: 950 nM
SMILES: CNC(=O)[C@@H](COC(C)(C)C)NC(=O)[C@@H]1Cc2ccc(cc2)OCCC[C@H](C(=O)NO)[C@@H](CC(C)C)C(=O)N1

Ki [1]: 3.6 nM | IC50 [2]: 1600 nM | Ki (Interstitial collagenase): 1.4 nM
SMILES: CNC(=O)[C@@H]1CCCCNC(=O)CC[C@H](C(=O)NO)[C@@H](CC(C)C)C(=O)N1

IC50 [2]: 1000 nM
SMILES: CC(C)C[C@H]1C(=O)N[C@H](C(=O)NCCc2ccc(S(N)(=O)=O)cc2)Cc2ccc(cc2)OCCC[C@@H]1C(=O)NO

IC50 [2]: 270 nM
SMILES: CNC(=O)[C@@H](C)NC(=O)[C@@H]1CCCCNC(=O)OCCC[C@H](C(=O)NO)[C@@H](CC(C)C)C(=O)N1

IC50 [2]: 820 nM
SMILES: CCCCCC[C@H]1C(=O)N[C@H](C(=O)NCCCn2ccnc2)Cc2ccc(cc2)OCCC[C@@H]1C(=O)NO
inhibition in vivo at 30 mg/kg (Mus musculus [3]): 30%

IC50 [2]: 830 nM
SMILES: CNC(=O)[C@@H](CCCCN)NC(=O)[C@@H]1Cc2ccc(cc2)OCCC[C@H](C(=O)NO)[C@@H](CC(C)C)C(=O)N1

IC50 [2]: 400 nM
SMILES: CC(C)C[C@H]1C(=O)N[C@H](C(=O)NCC(=O)N(C)C)Cc2ccc(cc2)OCCC[C@@H]1C(=O)NO
inhibition in vivo at 30 mg/kg (Mus musculus [3]): 45%
